From ChEMBL document CHEMBL1125410, “Selective irreversible inhibitors of aldose reductase” (J Med Chem, 1992)
Values belong to the molecule of their own block, whether it stands above or below them.

Tests used:
[1] = tested on: Aldehyde reductase AKR1A1 (Rattus norvegicus); assay: Compound was evaluated for irreversible inhibition of Rat kidney Aldehyde reductase (RKALR) at 10e-4 M
[2] = target: Aldo-keto reductase family 1 member B1 (Rattus norvegicus, UniProt P07943); assay: Compound was evaluated for the inhibition of Rat Lens Aldose reductase (RLAR)
How it was run: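 Purified rat lens aldose reductase and rat kidney aldehyde reductase, each homogeneous on SDS-PAGE. The 1.0 mL assay held equal enzyme units in 0.10 M Na,K phosphate (pH 6.2), 0.3 mM NADPH, 10 mM DL-glyceraldehyde and inhibitor. The NADPH decrease at 340 nm was followed over 4 min, with no-substrate absorbance controls. IC50 is given as mean ± SD.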

[3] = target: Aldo-keto reductase family 1 member B1 (Rattus norvegicus) (UniProt P07943); assay: Compound was evaluated for irreversible inhibition of Rat Lens Aldose reductase (RLAR) at 10e-4 M
How it was run: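 Each purified reductase was desalted into 0.1 M phosphate (pH 7.4) to remove glycerol and 2-mercaptoethanol. Enzyme (ca. 0.3 unit/mL) was exposed to inhibitor or buffer alone for 15 min at room temperature. A 400 µL aliquot was then desalted into pH 7.0 phosphate with 10 mM 2-mercaptoethanol, and BSA was added. The eluate was kept on ice, and residual activity was read from NADPH loss at 340 nm with DL-glyceraldehyde. Runs were at least triplicate and averaged.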

[4] = Ratio of IC50(RKALR) vs IC50(RLAR)
[5] = target: Aldo-keto reductase family 1 member B1 (Rattus norvegicus) (UniProt P07943); assay: Protection by the compound of irreversible inhibition of Rat Lens Aldose reductase by [5-(2-Iodo-acetyl)-1,3-dioxo-1H,3H-benzo[de]isoquinolin-2-yl]-acetic acid(0.1 mM) at 0.1 mM concentration; format: functional
How it was run: (§1)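 Rat lens aldose reductase was desalted into 0.1 M phosphate (pH 7.4). The enzyme was preincubated 5 min with the reversible inhibitor, then the iodoacetamide label was added for a further 5 min. Unreacted reagent was removed by desalting into buffer with 10 mM 2-mercaptoethanol, BSA was added, and residual activity was read by NADPH loss at 340 nm. Runs were at least triplicate and averaged.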

[6] = target: Aldo-keto reductase family 1 member B1 (Rattus norvegicus) (UniProt P07943); assay: Protection by the compound of irreversible inhibition of Rat Lens Aldose reductase by [5-(2-Iodo-acetyl)-1,3-dioxo-1H,3H-benzo[de]isoquinolin-2-yl]-acetic acid(0.1 mM) at 1 mM concentration; format: functional
How it was run: as §1

[7] = target: Aldo-keto reductase family 1 member B1 (Rattus norvegicus) (UniProt P07943); assay: Protection by the compound of irreversible inhibition of Rat Lens Aldose reductase by [5-(2-Iodo-acetyl)-1,3-dioxo-1H,3H-benzo[de]isoquinolin-2-yl]-acetic acid(0.01 mM) at 0.01 mM concentration; format: functional
How it was run: as §1

[8] = target: Aldo-keto reductase family 1 member B1 (Rattus norvegicus) (UniProt P07943); assay: Protection by the compound of irreversible inhibition of Rat Lens Aldose reductase by [5-(2-Iodo-acetyl)-1,3-dioxo-1H,3H-benzo[de]isoquinolin-2-yl]-acetic acid(0.01 mM) at 0.1 mM concentration; format: functional
How it was run: as §1

[9] = target: Aldo-keto reductase family 1 member B1 (Rattus norvegicus) (UniProt P07943); assay: Protection by the compound of irreversible inhibition of Rat Lens Aldose reductase by [5-(2-Iodo-acetyl)-1,3-dioxo-1H,3H-benzo[de]isoquinolin-2-yl]-acetic acid(0.01 mM) at 1 mM concentration; format: functional
How it was run: as §1

[10] = target: Aldo-keto reductase family 1 member B1 (Rattus norvegicus) (UniProt P07943); assay: Protection by the compound of irreversible inhibition of Rat Lens Aldose reductase by [5-(2-Iodo-acetyl)-1,3-dioxo-1H,3H-benzo[de]isoquinolin-2-yl]-acetic acid(0.1 mM) at 0.01 mM concentration; format: functional
How it was run: as §1

- inhibition [1]: 0%
SMILES: O=C(O)CN1C(=O)c2cccc3cc(N=C=S)cc(c23)C1=O

- IC50 [2]: 600 nM
- inhibition [3]: 46%
- Ratio [4]: 13 Ratio
SMILES: O=C(O)CN1C(=O)c2cccc3cc(NC(=O)CBr)cc(c23)C1=O

- inhibition [3]: 89%
SMILES: O=C(O)CN1C(=O)c2cccc3cc(C(=O)CI)cc(c23)C1=O

- IC50 [2]: 640 nM
- Protection [5]: 19%
- Protection [6]: 39%
- Protection [7]: 11%
- Protection [8]: 43%
- Protection [9]: 100%
- Protection [10]: 17%
- Ratio [4]: 10
SMILES: CC(=O)Nc1cc2c3c(cccc3c1)C(=O)N(CC(=O)O)C2=O
